Source: ChEMBL document CHEMBL1136789, “Synthesis and biological evaluation of new 2-(4,5-dihydro-1H-imidazol-2-yl)-3,4-dihydro-2H-1,4-benzoxazine derivatives” (J Med Chem, 2003)
The source made the active and inactive calls. The rule behind the calls is not given here.

What was measured:
[1] = In vitro alpha-1 adrenergic receptor binding affinity was determined on calf frontal cortex membrane preparation; type: tissue-based, Bos taurus
How it was run: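 Calf frontal cortex membranes (0.5 mg protein/mL) incubated 40 min at 25 °C with 0.5 nM [3H]prazosin in 50 mM phosphate buffer with 10 mM MgCl2. Competitors at 10^-9 to 10^-4 M. Nonspecific binding set with 10 µM phentolamine. Stopped by rapid vacuum filtration through glass fibre filters, then washed three times with ice-cold buffer. Ki reported.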

[2] = In vitro alpha-2 adrenergic receptor binding affinity was determined on calf frontal cortex membrane preparation; type: tissue-based, Bos taurus
Rattus norvegicus [3] = assay: Effect at (25 mg/kg, ip) on heart rate in anesthetized spontaneously hypertensive rats; type: functional
How it was run: (§1)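 Adult male SHR anaesthetised with sodium pentobarbital 50 mg/kg ip, left carotid catheter filled with heparinised saline. BP and HR (HR from pulse pressure) stabilised ≥40 min before a single ip dose, n=6/group. Vehicle 0.5% carboxymethylcellulose in water, 2.5 mL/kg. Recorded over 90 min. Output is the maximal change in MAP (mmHg) and HR (bpm) from pre-dose baseline, also as %. Repeated-measures ANOVA with Dunnett's tests.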

Rattus norvegicus [4] = assay: Effect (25 mg/kg ip) on mean arterial blood pressure in anesthetized spontaneously hypertensive rats; type: functional; how it was run: as §1
Rattus norvegicus [5] = assay: Effect (25 mg/kg ip) on heart rate in anesthetized spontaneously hypertensive rats; type: functional; how it was run: as §1
Rattus norvegicus [6] = assay: Effect at 25 mg/kg, ip, on mean arterial blood pressure in anesthetized spontaneously hypertensive rats; lethal at 12.5 mg; toxic at 5 mg; inactive at 0.5 mg; type: functional, organism-based; set-up: dose 25 mg/kg
[7] = molecular target: imidazoline I2 binding site (Oryctolagus cuniculus); assay: In vitro binding affinity determined against imidazoline receptor I-2 using rabbit kidney preparation
Rattus norvegicus [8] = assay: Effect after 10 mg/kg, po, on mean arterial blood pressure in conscious spontaneously hypertensive rats; type: functional
How it was run: (§2)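 Studied conscious 24 h after surgery. Dosed by oral gavage after ≥40 min stabilisation, n=6/group. Vehicle 0.5% carboxymethylcellulose, 5 mL/kg. MAP and HR recorded over 24 h. Output is the maximal change from baseline (mmHg, bpm, %). Repeated-measures ANOVA with Dunnett's tests.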

Rattus norvegicus [9] = assay: Effect after 30 mg/kg, po, on mean arterial blood pressure in conscious spontaneously hypertensive rats; type: functional; how it was run: as §2
Rattus norvegicus [10] = assay: Effect after 30 mg/kg, po, on heart rate in conscious spontaneously hypertensive rats; type: functional; how it was run: as §2
Rattus norvegicus [11] = assay: Effect after 10 mg/kg, po, on heart rate in conscious spontaneously hypertensive rats; type: functional; how it was run: as §2
Rattus norvegicus [12] = assay: Effect after 100 mg/kg, po, on mean arterial blood pressure in conscious spontaneously hypertensive rats; type: functional; how it was run: as §2
Rattus norvegicus [13] = assay: Effect after 100 mg/kg, po, on heart rate in conscious spontaneously hypertensive rats; type: functional; how it was run: as §2

| SMILES | Ki [1] [µM] | Ki [2] [µM] | Max delta HR (Rattus norvegicus [3]) [beats min-1] | Max delta MAP (Rattus norvegicus [4]) [mmHg] | Variation (Rattus norvegicus [4]) [%] | Variation (Rattus norvegicus [5]) [%] | also measured |
| --- | --- | --- | --- | --- | --- | --- | --- |
| COC(=O)c1ccc2c(c1)N(C)CC(C1=NCCN1)O2 (centres undefined) | > 10 | 7.5 |  |  |  |  |  |
| Cc1cccc2c1N(C)CC(C1=NCCN1)O2 (centres undefined) | 4.74 | 0.145 | -52 | 47 | 23 | -16 |  |
| Cc1cc(C)c2c(c1)N(C)CC(C1=NCCN1)O2 (centres undefined) | > 1 | 0.0124 |  |  |  |  | Max delta MAP (Rattus norvegicus [6]): inactive; Variation (Rattus norvegicus [6]): inactive |
| CN1CC(C2=NCCN2)Oc2cc3c(cc21)CCCC3 (centres undefined) | > 10 | 0.098 | -53 | -15 | -9 | -17 |  |
| c1ccc(CN2CC(C3=NCCN3)Oc3ccccc32)cc1 (centres undefined) | 3.5 | 1.3 | -21 | -4 | -2 | -7 | Ki [7]: 1.6 µM |
| c1cc2c3c(c1)OC(C1=NCCN1)CN3CCC2 (centres undefined) | 0.71 | 0.34 | -77 | -34 | -20 | -24 |  |
| COc1ccc2c(c1)N(C)CC(C1=NCCN1)O2 (centres undefined) | > 10 | 0.287 | -54 | -14 | -8 | -18 |  |
| c1ccc2c(c1)NCC(C1=NCCN1)O2 (centres undefined) | > 10 | > 10 | -8 | -17 | -9 | -3 |  |
| c1cc2c3c(c1)OC(C1=NCCN1)CN3CC2 (centres undefined) | > 10 | 0.0286 | -103 | -56 | -30 | -25 | Max delta MAP (Rattus norvegicus [8]): -19 mmHg; Variation (Rattus norvegicus [8]): -10%; Max delta MAP (Rattus norvegicus [9]): -48 mmHg; Variation (Rattus norvegicus [9]): -25%; Max delta HR (Rattus norvegicus [10]): -94 beats min-1; Variation (Rattus norvegicus [10]): -27%; Max delta HR (Rattus norvegicus [11]): -50 beats min-1; Variation (Rattus norvegicus [11]): -14% |
| COc1cc(=O)n2c3c(ccc(C)c13)OC(C1=NCCN1)C2 (centres undefined) | 9.4 | 6.8 | -17 | -1 | 0 | -6 |  |
| CN1CC(C2=NCCN2)Oc2ccc(F)cc21 (stereo in doubt; (+)4h) | 2.54 | 0.0682 | -85 | -50 | -28 | -25 |  |
| c1cc2c3c(c1)OC(C1=NCCN1)CN3CCCC2 (centres undefined) | 4.6 | 2.15 | -65 | 21 | 11 | -22 |  |
| CCCN1CC(C2=NCCN2)Oc2ccccc21 (centres undefined) | > 10 | 0.132 | -90 | -26 | -14 | -27 | Ki [7]: 0.16 µM |
| Cc1cc2c(cc1C)N(C)CC(C1=NCCN1)O2 (centres undefined) | 5.66 | 0.026 | -100 | -8 | -5 | -33 |  |
| c1cc2c3c(c1)ccn3CC(C1=NCCN1)O2 (centres undefined) | > 1 | 0.36 | -45 | -24 | -14 | -14 |  |
| Cc1ccc2c3c1CCCN3CC(C1=NCCN1)O2 (centres undefined) | > 10 | 0.23 | -79 | -17 | -9 | -25 |  |
| CN1CC(C2=NCCN2)Oc2cc3ccccc3cc21 (centres undefined) | > 10 | 0.402 | -37 | -17 | -9 | -11 |  |
| Cc1ccc2c(c1)OC(C1=NCCN1)CN2C (centres undefined) | 1 | 0.03 | -60 | -34 | -20 | -19 |  |
| CN1CC(C2=NCCN2)Oc2c1ccc1ccccc21 (centres undefined) | > 10 |  | -80 | -14 | -8 | -24 |  |
| CN1CC(C)(C2=NCCN2)Oc2ccccc21 (centres undefined) | > 1 | > 1 | -37 | -17 | -9 | -11 |  |
| COc1cc(=O)n2c3c(cccc13)OC(C1=NCCN1)C2 (centres undefined) | > 10 | 13 | 13 | -9 | -5 | 4 |  |
| CCOCc1ccc2c(c1)N(C)CC(C1=NCCN1)O2 (centres undefined) | > 10 | > 1 |  |  |  |  |  |
| CN1CC(C2=NCCN2)Oc2ccc(Cl)cc21 (centres undefined) | 1.46 | 0.0525 | -96 | -53 | -28 | -32 | Max delta MAP (Rattus norvegicus [9]): -47 mmHg; Variation (Rattus norvegicus [9]): -24%; Max delta HR (Rattus norvegicus [10]): -40 beats min-1; Variation (Rattus norvegicus [10]): 11% |
| CN1CC(C2=NCCN2)Oc2ccc(F)cc21 (single isomer, unassigned; (-)) | > 1 | 0.0329 | -143 | -55 | -31 | -45 |  |
| CN1CC(C2=NCCN2)Oc2ccc(F)cc21 (stereo in doubt; 4h) | 5.91 | 0.104 | -139 | -6 | -36 | -44 | Max delta MAP (Rattus norvegicus [8]): -34 mmHg; Variation (Rattus norvegicus [8]): -18%; Max delta MAP (Rattus norvegicus [12]): -81 mmHg; Variation (Rattus norvegicus [12]): -44%; Max delta MAP (Rattus norvegicus [9]): -56 mmHg; Variation (Rattus norvegicus [9]): -29%; Max delta HR (Rattus norvegicus [10]): -43 beats min-1; Variation (Rattus norvegicus [10]): -12%; Max delta HR (Rattus norvegicus [13]): -61 beats min-1; Variation (Rattus norvegicus [13]): -18%; Max delta HR (Rattus norvegicus [11]): 25 beats min-1; Variation (Rattus norvegicus [11]): 7% |
| CCCC1(C2=NCCN2)CN(C)c2ccccc2O1 (centres undefined) | > 1 | > 1 | -56 | 22 | 11 | -17 |  |
| CN1CC(C2=NCCN2)Oc2ccc(C(F)(F)F)cc21 (centres undefined) | > 10 | 0.263 | -134 | -32 | -18 | -43 |  |
| CN1CC(C2=NCCN2)Oc2ccc(CO)cc21 (centres undefined) | > 10 | 0.0104 |  |  |  |  |  |
| Cc1ccc2c(c1)N(C)CC(C1=NCCN1)O2 (centres undefined) | > 1 | 0.07 | -127 | -32 | -175 | -37 | Max delta MAP (Rattus norvegicus [8]): -18 mmHg; Variation (Rattus norvegicus [8]): -10%; Max delta MAP (Rattus norvegicus [12]): -53 mmHg; Variation (Rattus norvegicus [12]): -28%; Max delta MAP (Rattus norvegicus [9]): -43 mmHg; Variation (Rattus norvegicus [9]): -23%; Max delta HR (Rattus norvegicus [10]): -32 beats min-1; Variation (Rattus norvegicus [10]): -10%; Max delta HR (Rattus norvegicus [13]): -77 beats min-1; Variation (Rattus norvegicus [13]): -23%; Ki [7]: 0.00199 µM; Max delta HR (Rattus norvegicus [11]): -11 beats min-1; Variation (Rattus norvegicus [11]): -3% |
| Cc1cccc2c1OC(C1=NCCN1)CN2C (centres undefined) | > 1 | 0.0073 | -79 | -24 | -13 | -25 |  |
